Assay results reported in ChEMBL document CHEMBL1134751, “Design and synthesis of ether analogues as potent and selective M2 muscarinic receptor antagonists” (Bioorg Med Chem Lett, 2001).

Tests used:
[1] = target: Muscarinic acetylcholine receptors; M1 & M2 (Homo sapiens) (UniProt P11229+P08172); experiment: Ratio of binding affinity against Muscarinic acetylcholine receptor M1 to that of Muscarinic acetylcholine receptor M2; format: protein assay
[2] = target: T1, Muscarinic acetylcholine receptor M2 (Homo sapiens) (UniProt P08172); experiment: Ratio of binding affinity against Muscarinic acetylcholine receptor M4 to that of Muscarinic acetylcholine receptor M2
T1 sequence (whole entry): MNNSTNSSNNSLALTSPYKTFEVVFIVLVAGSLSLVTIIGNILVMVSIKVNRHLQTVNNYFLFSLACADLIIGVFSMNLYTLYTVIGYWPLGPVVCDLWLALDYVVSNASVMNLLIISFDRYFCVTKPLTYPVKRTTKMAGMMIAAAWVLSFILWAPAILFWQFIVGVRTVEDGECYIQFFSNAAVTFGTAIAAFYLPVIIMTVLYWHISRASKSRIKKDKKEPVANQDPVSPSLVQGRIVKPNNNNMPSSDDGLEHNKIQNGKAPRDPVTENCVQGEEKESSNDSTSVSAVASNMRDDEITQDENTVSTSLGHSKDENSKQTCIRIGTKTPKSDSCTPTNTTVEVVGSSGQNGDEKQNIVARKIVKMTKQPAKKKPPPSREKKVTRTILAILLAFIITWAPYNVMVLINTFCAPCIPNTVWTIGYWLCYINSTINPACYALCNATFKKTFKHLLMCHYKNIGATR

[3] = target: Muscarinic acetylcholine receptors; M2 & M3 (Homo sapiens) (UniProt P20309+P08172); experiment: Ratio of binding affinity against Muscarinic acetylcholine receptor M3 to that of Muscarinic acetylcholine receptor M2; format: protein assay
[4] = target: T1, Muscarinic acetylcholine receptor M2 (Homo sapiens); experiment: Ratio of binding affinity against Muscarinic acetylcholine receptor M5 to that of Muscarinic acetylcholine receptor M2
[5] = target: T2, Muscarinic acetylcholine receptor M2 (Homo sapiens, UniProt P08172); experiment: Binding affinity towards Muscarinic acetylcholine receptor M2 stably expressed in CHO-K1 cells using [3H]-QNB as radioligand; format: cell-based
T2 sequence (P08172 whole entry): T1 sequence (whole entry)
How it was run: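 Competition binding on membranes of clonal cells expressing receptor at 1–9 pmol/mg protein. Incubated with 180 pM [3H]QNB in 10 mM potassium phosphate pH 7.4 plus 1% DMSO and 0.4% methylcellulose for 120 min at rt to equilibrium. Non-specific binding defined with 0.5 mM atropine, protein set for 700–1500 cpm specific binding, then filtration separation. QNB Kd from saturation with 5–2500 pM [3H]QNB.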

Sequence of Muscarinic acetylcholine receptors; M1 & M2 (Homo sapiens) (P11229 whole entry, looked up, one chain of several): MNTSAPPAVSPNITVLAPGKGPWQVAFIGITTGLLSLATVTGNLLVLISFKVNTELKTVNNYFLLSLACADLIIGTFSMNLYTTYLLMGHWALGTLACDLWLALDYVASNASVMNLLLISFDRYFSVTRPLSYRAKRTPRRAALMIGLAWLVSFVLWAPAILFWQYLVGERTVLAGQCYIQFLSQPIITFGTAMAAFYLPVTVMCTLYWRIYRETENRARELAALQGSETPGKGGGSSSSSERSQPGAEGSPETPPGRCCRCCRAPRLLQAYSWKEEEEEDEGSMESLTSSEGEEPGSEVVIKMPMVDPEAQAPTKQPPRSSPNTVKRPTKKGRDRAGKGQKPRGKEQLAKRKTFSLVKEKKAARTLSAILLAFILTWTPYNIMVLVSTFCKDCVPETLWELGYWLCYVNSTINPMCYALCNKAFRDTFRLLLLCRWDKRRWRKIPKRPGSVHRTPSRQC

| SMILES | Ratio [1] | Ratio [2] | Ratio [3] | Ratio [4] | Ki [5] [nM] |
| --- | --- | --- | --- | --- | --- |
| CCOCC(=O)N1CCC(N2CCC(Oc3ccc(S(=O)(=O)c4ccc5c(c4)OCO5)cc3)CC2)CC1 | 6 | 2 | 5 | 13 | 17.9 |
| CCS(=O)(=O)N1CCC(N2CCC(Oc3ccc(S(=O)(=O)c4ccc5c(c4)OCO5)cc3)CC2)CC1 | 49 | 12 | 122 | 46 | 2 |
| CCOC(=O)N1CCC(N2CCC(Oc3ccc(S(=O)(=O)c4ccc5c(c4)OCO5)cc3)CC2)CC1 | 4 |  |  |  | 6 |
| Cc1ccsc1C(=O)N1CCC(N2CCC(Oc3ccc(S(=O)(=O)c4ccc5c(c4)OCO5)cc3)CC2)CC1 | 234 | 23 | 109 | 196 | 0.2 |
| CCCCS(=O)(=O)N1CCC(N2CCC(Oc3ccc(S(=O)(=O)c4ccc5c(c4)OCO5)cc3)CC2)CC1 | 35 | 4 | 50 | 35 | 6.9 |
| CCCS(=O)(=O)N1CCC(N2CCC(Oc3ccc(S(=O)(=O)c4ccc(OC)cc4)cc3)CC2)CC1 |  |  |  |  | 139 |
| O=C(c1cccc2cccnc12)N1CCC(N2CCC(Oc3ccc(S(=O)(=O)c4ccc5c(c4)OCO5)cc3)CC2)CC1 | 9 | 2 | 10 | 4 | 12 |
| CC(C)S(=O)(=O)N1CCC(N2CCC(Oc3ccc(S(=O)(=O)c4ccc5c(c4)OCO5)cc3)CC2)CC1 | 10 | 2 | 2 | 16 | 14 |
| O=C(c1cccc2ccccc12)N1CCC(N2CCC(Oc3ccc(S(=O)(=O)c4ccc5c(c4)OCO5)cc3)CC2)CC1 | 357 | 28 | 216 | 50 | 0.5 |
| O=C(c1cccc2ncccc12)N1CCC(N2CCC(Oc3ccc(S(=O)(=O)c4ccc5c(c4)OCO5)cc3)CC2)CC1 | 233 | 21 | 124 | 64 | 0.5 |
| O=C(c1ccnc2ccccc12)N1CCC(N2CCC(Oc3ccc(S(=O)(=O)c4ccc5c(c4)OCO5)cc3)CC2)CC1 | 140 | 18 | 117 | 1480 | 1 |
| O=C(Oc1ccccc1)N1CCC(N2CCC(Oc3ccc(S(=O)(=O)c4ccc5c(c4)OCO5)cc3)CC2)CC1 | 48 | 11 | 61 | 69 | 1.1 |
| O=C(c1ccccc1)N1CCC(N2CCC(Oc3ccc(S(=O)(=O)c4ccc5c(c4)OCO5)cc3)CC2)CC1 | 18 | 6 | 6 | 15 | 1.6 |

The remaining molecules from weak to strong by Ki [5], led by results:

| Ratio [1] | Ratio [2] | Ratio [3] | Ratio [4] | Ki [5] [nM] | SMILES |
| --- | --- | --- | --- | --- | --- |
| 8 | 3 | 5 | 13 | 59.5 | O=C(COc1ccccc1)N1CCC(N2CCC(Oc3ccc(S(=O)(=O)c4ccc5c(c4)OCO5)cc3)CC2)CC1 |
| 2 | 1 | 8 | 4 | 34.7 | O=S(=O)(c1ccc(OC2CCN(C3CCN(S(=O)(=O)c4cccc5ccccc45)CC3)CC2)cc1)c1ccc2c(c1)OCO2 |
| 19 | 4 | 12 | 1 | 15 | O=S(=O)(c1ccc(OC2CCN(C3CCN(S(=O)(=O)Cc4ccccc4)CC3)CC2)cc1)c1ccc2c(c1)OCO2 |
| 59 | 7 | 19 | 10 | 3.2 | CC(C)OC(=O)N1CCC(N2CCC(Oc3ccc(S(=O)(=O)c4ccc5c(c4)OCO5)cc3)CC2)CC1 |
| 58 | 25 | 46 | 39 | 1.6 | CCCS(=O)(=O)N1CCC(N2CCC(Oc3ccc(S(=O)(=O)c4ccc5c(c4)OCO5)cc3)CC2)CC1 |
| 155 | 31 | 132 | 56 | 0.4 | Cc1cccc(C(=O)N2CCC(N3CCC(Oc4ccc(S(=O)(=O)c5ccc6c(c5)OCO6)cc4)CC3)CC2)c1C |
